Most compounds without a hit are left out; they make up all but 2.6% or so of the library.
SKN-1 inh = blocks SKN-1 activity in C. elegans. 360,000 compounds, 0.49% hits. inhibition, % at 21.8 µM. AID 624304. C. elegans VP596 Pgst-4::GFP/RFP ratio, acrylamide-induced, 24 h;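 active = interference check ratio from 0.5 to 1.5 plus GFP to RFP signal ratio inhibition reaching or exceeding a fixed threshold, cut at about 30% in these data, passing the limit was not always enough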
Myeloid diff 2 = myeloid differentiation induction. ER-HoxA9 myeloid progenitors, lysozyme-GFP differentiation, flow cytometry. calls only at 10 µM. 360,000 compounds, 1% hits;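 active = normalized GFP-positive differentiation at or above the plate's own cutoff, the solvent-only control mean plus 3 SD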;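 note: cells exposed to compound for four days before flow analysis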
Rin1-Abl PPI inh = human Rin1-Abl interaction inhibition | inhibition, % at 7.35 µM | 360,000 compounds, 0.4% hits | P00519+Q13671 | TR-FRET Rin1/Abl binding, biochemical; in the data active = inhibition above about 5%, passing the limit was not always enough
T cell modulator = T cell immune modulators affecting CD8 T cell-vesicle binding | 2C CD8+ T cell-vesicle binding, flow cytometry; hits give low values | response (vesicle binding), % at 7 µM | 330,000 compounds, 0.068% hits;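 active = response, share of CD8 T cells binding vesicles, and their 90th percentile fluorescence all below set limits, cut at about 80% in these data, passing the limit was not always enough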;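 note: values below 100% mean blocked vesicle binding to the CD8+ T cells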
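System: murine 2C transgenic CD8+ T lymphocytes; also added: QL9-loaded Drosophila micro-vesicles; times: binding 1.5 h at 37 °C; measured by: flow cytometry, PE anti-B7-1 (FL2) versus Alexa647 anti-CD8 (FL8), PFA-fixed; control set: Peptide-free naked vesicles (low) and QL9 vesicles with 0.7% DMSO vehicle (high)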
GRK2 inh = blocks RNA aptamer binding to human GRK2 | bead flow cytometry, FAM-aptamer displacement from GRK2 | AID 488847 | P25098 | 330,000 compounds, 0.59% hits | inhibition of aptamer binding, % at 10 µM;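 active = inhibition of aptamer binding above 40%, roughly 3 SD of noise, on plates passing a quality check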;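 note: median bead fluorescence of bound FAM aptamer so fluorescent compounds give negative values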
Rce1 inh = inhibitors of yeast Ras-converting enzyme; Q03530; calls only; 290,000 compounds, 0.27% hits; yeast membranes, quenched prenylated peptide cleavage fluorescence;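 active = fall in fluorescence gain of 50% or more versus controls, with final raw signal at or below 3038400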
Target sequence (Q03530 whole entry, looked up): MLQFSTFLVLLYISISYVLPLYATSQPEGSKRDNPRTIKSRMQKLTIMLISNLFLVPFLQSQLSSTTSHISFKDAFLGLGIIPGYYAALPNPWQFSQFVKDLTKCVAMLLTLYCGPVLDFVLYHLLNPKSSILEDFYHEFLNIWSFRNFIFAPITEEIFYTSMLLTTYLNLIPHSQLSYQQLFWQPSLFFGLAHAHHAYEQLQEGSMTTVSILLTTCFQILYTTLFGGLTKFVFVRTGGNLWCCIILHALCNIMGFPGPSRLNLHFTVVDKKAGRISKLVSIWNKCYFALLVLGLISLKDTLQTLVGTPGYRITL
Of the large screens only hits and unclear results are named; the others gave an inactive call.

CCN(CC)c1ccc2cc(-c3nc(-c4cc5ccccc5oc4=O)cs3)c(=O)oc2c1	Myeloid diff 2 active (no result: T cell modulator, GRK2 inh, Rce1 inh)
Fc1cc(Cl)cc2ccc(-c3ccccc3)nc12	SKN-1 inh 36 (no result: T cell modulator, GRK2 inh, Rce1 inh)
CCCCC1Cc2[nH]c(=S)[nH]c(=O)c2C(c2cccc3ccccc23)O1 (centres undefined)	none (no result: Rin1-Abl PPI inh, T cell modulator, GRK2 inh, Rce1 inh)
CC(=O)N1CCCC(N2CCN(c3cccc(C(F)(F)F)c3)CC2)C1 (centres undefined)	none
N#Cc1c(NC(=O)c2ccccc2Cl)n(Cc2ccccc2)c2nc3ccccc3nc12	Myeloid diff 2 active (no result: Rce1 inh)
COC(=O)C1=C(N)Oc2cc(C)n(CC3CCCO3)c(=O)c2C1c1ccc(Cl)c(Cl)c1 (centres undefined)	SKN-1 inh 33
Oc1c(N=NC(=S)Nc2ccccc2F)c2ccccc2n1Cc1ccccc1F	Rce1 inh active
COc1ccc(CCNC(=O)CC2SC(=NCc3ccccc3)NC2=O)cc1 (centres undefined)	none
O=C(c1ccc(OC2CCN(CCO)CC2)cc1)N1CCCC1	none (no result: Rce1 inh)
O=S(=O)(Nc1cc(S(=O)(=O)N2CCOCC2)ccc1NCC1CCCO1)c1ccccc1F (centres undefined)	none (no result: Rce1 inh)
COc1ccccc1NC(=O)CON=C(N)CC(=O)NC1CCCCC1	Myeloid diff 2 active (no result: Rce1 inh)
CC1=C(C(=O)N(C(C)C)C(C)C)CC(CC(=O)NC(c2ccccc2)c2ccccc2)C(=O)N1Cc1ccc(C(C)(C)C)cc1 (centres undefined)	Myeloid diff 2 active (no result: T cell modulator, GRK2 inh, Rce1 inh)
c1ccc(CN2CCC(Nc3ncnc4sccc34)CC2)cc1	none
CCN(CC)C(=O)C1=C(C)N(Cc2ccc(OC)cc2)C(=O)C(CC(=O)NCc2cccs2)C1 (centres undefined)	none (no result: T cell modulator, GRK2 inh, Rce1 inh)
N/C(=N\OC(=O)c1ccc(Cl)cc1Cl)c1ccccn1	SKN-1 inh 52
COC(=O)[C@H](C)N(Cc1ccc(Cl)c(Cl)c1)S(=O)(=O)CCN1CCN(c2ccccc2)CC1	none (no result: T cell modulator, Rce1 inh)
C=CCn1c(SCC(=O)c2c(N)n(C)c(=O)n(C)c2=O)nnc1-c1ccoc1C	SKN-1 inh 35 (no result: Rce1 inh)
Cc1cc2ccccc2n1CCNC(=O)Cc1ccccc1	none
CC(C)(C)c1ccc(S(=O)(=O)NCCc2ccncc2)cc1	none
Cn1c(CC(=O)Nc2ccccc2Cl)nnc1SCC(=O)NC1CCCCC1	none
O=[N+]([O-])c1cc2c(cc1Br)CCN2	none
Cc1ccc(-c2nsc(SCC(=O)Nc3ccc4c(c3)OCO4)n2)cc1	none
Cc1ccc2c(c1)C(=O)N1[C@H]3c4cc(C)ccc4OC[C@@H]3[C@H](c3ccccc3)[C@]1(C)C(=O)N2	Myeloid diff 2 active (no result: Rce1 inh)
O=C(COC(=O)c1ccccc1Br)NC1CCCC1	Myeloid diff 2 active
Cc1cc(O)ccc1Nc1nc(-c2cccs2)cs1	Myeloid diff 2 active
C[C@@H]1CN([C@@H](C)CO)C(=O)CCCn2nncc2CO[C@H]1CN(C)C(=O)Nc1ccnc(N2CCOCC2)c1	none (no result: T cell modulator, GRK2 inh, Rce1 inh)
N#C/C(=C/c1cc(Cl)c(O)c(Cl)c1)C(=O)N1CCCCC1	none (no result: Myeloid diff 2)
Oc1cccc(C=NCc2ccccc2)c1O	none
CCOP(=O)(OCC)C(NC(=O)C(F)(F)F)c1ccccc1 (centres undefined)	GRK2 inh 64
Cc1ccc2oc(=O)n(CCOc3ccccc3C)c2c1	none
CC1CCc2sc(C(=O)NN=C3CCC(c4ccccc4)CC3)cc2C1 (centres undefined)	Myeloid diff 2 active
Cc1cc(C(C)(C)C)cc(C)c1C[n+]1ccc2ccccc2c1	Myeloid diff 2 active
O=C(COC(=O)Cc1ccccc1[N+](=O)[O-])NCC1CCCCC1	none
C[C@H](CO)N1C[C@H](C)[C@@H](CN(C)C(=O)Nc2ccc(C(F)(F)F)cc2)Oc2c(NS(=O)(=O)c3cn(C)cn3)cccc2C1=O	none (no result: Rce1 inh)
O=C(c1cccnc1)C1CCCN(Cc2nc(Cc3ccccc3)no2)C1 (centres undefined)	none
CCC(C)NC(=O)c1cc2c(=O)n3cccc(C)c3nc2s1 (centres undefined)	Rce1 inh active
CN(C)c1ccc(CC(=O)N2CCCCC2c2cc(C(=O)Nc3ccccc3Cl)no2)cc1 (centres undefined)	none (no result: T cell modulator, GRK2 inh, Rce1 inh)
Cc1oncc1-c1csc(-c2ccccc2Cl)n1	SKN-1 inh 45
c1ccc(-c2cc(-c3ccccc3)ncn2)cc1	none
O=C(COC(=O)c1ccc(O)cc1O)Nc1nnc(-c2ccccc2)o1	none
COc1ccc(S(=O)(=O)N2CCOC2CNC(=O)C(=O)NCCCN2CCOCC2)cc1 (centres undefined)	none (no result: Myeloid diff 2)
Clc1ccc(-c2cn3cccnc3n2)cc1Cl	SKN-1 inh 41.8
COc1ccc(C)cc1NC(=O)Nc1ccccc1	none
O=C(CSc1ncccn1)Nc1ccc(Cl)c(S(=O)(=O)N2CCOCC2)c1	none (no result: Rce1 inh)
CC(C)(C)c1cc(C(=O)NNc2cc(C(F)(F)F)ccc2Cl)n(Cc2ccccc2)n1	none
Cc1cc(N2CCN(C(c3ccccc3)c3ccccc3)CC2)n2ncnc2n1	Rce1 inh active
Cc1ccc(CN2CCNC(=O)C2CC(=O)NC2CCCCCC2)o1 (centres undefined)	Rce1 inh active
CCOC(=O)C1=C(C)NC(=O)NC1c1ccc(N2CCC(c3ccccc3)=N2)cc1 (centres undefined)	Myeloid diff 2 active
O=C(/C=C/c1cccs1)Nc1ccncc1	none
Cc1ccc(CON=C2CCN(c3ncc(C(F)(F)F)cc3Cl)CC2)cc1	Myeloid diff 2 active
COc1ccc(NC(=O)COC(=O)C2C3CC4OC(=O)C2C4C3)cc1 (centres undefined)	none (no result: Rce1 inh)
O=c1c2ccc([N+](=O)[O-])cc2ncn1CCOc1ccccc1	Myeloid diff 2 active
C=CCOc1cccc(C(=O)N(C)C2CCCN(Cc3ccccc3F)C2)c1 (centres undefined)	none
CCCOC(=O)c1ccc(NC(=O)/C=C/c2cccs2)cc1	SKN-1 inh 46.9
CCCC(=O)N1CCCC1(C)C(=O)NCCc1ccccn1 (centres undefined)	none (no result: T cell modulator, GRK2 inh, Rce1 inh)
COc1cc2c(cc1OC)C(c1ccc(-c3cc(Cl)ccc3Cl)o1)=NCC2	Myeloid diff 2 active
O=C(O)CCNc1cc2ccccc2cc1C(=O)O	SKN-1 inh 36
O=C(O)CS(=O)(=O)c1ccc(C(F)(F)F)cn1	Myeloid diff 2 active
c1ccc(-c2nc3cc4ccccc4cc3[nH]2)nc1	SKN-1 inh 42
Cc1ccc(NC(=O)CN(C)C(=O)c2cc(-c3cccs3)nn2-c2ccccc2)cc1	none (no result: Rce1 inh)
OCC[C@@H]1C[C@@H](O)[C@H](O)[C@]2(OCCc3ccccc32)O1	none
Cc1cc2nc3s/c(=C/c4ccc(-c5ccccc5C(=O)O)o4)c(=O)n3c2cc1C	Myeloid diff 2 active
CC(C)Cc1nc2oc3c(N4CCN(CCO)CC4)ncnc3c2c2c1CCCC2	GRK2 inh 45
